In brackets after ≈: the same amount, converted by molar mass.
Columns and labels:
[1] = Aqueous solubility of the compound at 0.1 M phosphate buffer after 16 hrs by UV spectrometry; type: physicochemical
In short: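 Excess solid (10 mg) was agitated for 16 h with 5 mL of 0.1 M phosphate buffer. The mixture was filtered through sintered glass to remove undissolved solid. Dissolved concentration was determined from UV absorbance against values previously determined in buffer.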

[2] = system: Human alphaherpesvirus 1; test: Antiviral activity against HSV-1 assessed at 17 ug/ml by plaque reduction assay relative to control; type: functional; set-up: scale not given: the % may be the effect or the level left
[3] = system: Human alphaherpesvirus 1; test: Antiviral activity against HSV-1 assessed at 6 ug/ml by plaque reduction assay relative to control; type: functional; set-up: scale not given: the % may be the effect or the level left
[4] = Aqueous stability of the compound assessed as hydrolysis rate at 25 degC by Arrhenius plot; type: physicochemical; details: buffer
In short: (§1)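 Ester hydrolysis was followed at pH 6.56 at 60, 80 and 100 °C by HPLC (40:60 methanol-water, 254-nm detection). First-order rates came from log[ester] vs time. An Arrhenius plot of log rate vs reciprocal temperature (K) was extrapolated to 25 °C.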

[5] = Aqueous stability of the compound assessed as time required for 10% decomposition at 25 degC by Arrhenius plot; type: physicochemical; details: buffer; in short: as §1
[6] = biological target: T1, Adenosine deaminase (Bos taurus, UniProt P56658); test: Inhibition of calf mucosal adenosine deaminase
T1 sequence (P56658 whole entry): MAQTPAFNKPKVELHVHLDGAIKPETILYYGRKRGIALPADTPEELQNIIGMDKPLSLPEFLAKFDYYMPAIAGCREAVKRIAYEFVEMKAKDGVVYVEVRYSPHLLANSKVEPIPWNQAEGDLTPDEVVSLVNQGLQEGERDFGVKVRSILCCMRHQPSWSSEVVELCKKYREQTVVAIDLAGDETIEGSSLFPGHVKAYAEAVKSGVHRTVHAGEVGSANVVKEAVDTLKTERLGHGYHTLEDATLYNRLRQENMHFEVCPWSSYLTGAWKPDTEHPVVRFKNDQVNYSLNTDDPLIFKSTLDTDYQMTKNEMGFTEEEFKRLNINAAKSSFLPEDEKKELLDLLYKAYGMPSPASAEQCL

[7] = biological target: T1, Adenosine deaminase; test: Stability of the compound assessed as calf mucosal adenosine deaminase-mediated drug metabolism; type: ADME; details: cattle
[8] = system: Human alphaherpesvirus 1; test: Antiviral activity against HSV-1 assessed at 0.6 ug/ml by plaque reduction assay relative to control; type: functional; set-up: scale not given: the % may be the effect or the level left
[9] = system: Human alphaherpesvirus 1; test: Antiviral activity against HSV-1 assessed at 7 ug/ml by plaque reduction assay relative to control; type: functional; set-up: scale not given: the % may be the effect or the level left
[10] = system: Human alphaherpesvirus 1; test: Antiviral activity against HSV-1 assessed at 20 ug/ml by plaque reduction assay relative to control; type: functional; set-up: scale not given: the % may be the effect or the level left
[11] = system: Human alphaherpesvirus 1; test: Antiviral activity against HSV-1 assessed at 6.5 ug/ml by plaque reduction assay relative to control; type: functional; set-up: scale not given: the % may be the effect or the level left
[12] = system: Human alphaherpesvirus 1; test: Antiviral activity against HSV-1 assessed at 2 ug/ml by plaque reduction assay relative to control; type: functional; set-up: scale not given: the % may be the effect or the level left
[13] = Half life of the compound; type: physicochemical

Compound | solubility at 16 h [1] | Stability [7] | Activity [3] | Activity [11] | other results
CCCC(=O)OC[C@H]1O[C@@H](n2cnc3c(N)ncnc32)[C@@H](O)[C@@H]1O | 16100 µg/mL (≈ 47.7 mM) |  | 67% |  | 
CCCCC(=O)OC[C@H]1O[C@@H](n2cnc3c(N)ncnc32)[C@@H](O)[C@@H]1O | 8400 µg/mL (≈ 23.9 mM) | Stable | 100% |  | Drug degradation [4]: 5.4 ×10⁻⁶ /hr; Time [5]: 2.25 yr; Ki [6]: 11 µM; Activity [8]: 90%
CC(C)CC(=O)OC[C@H]1O[C@@H](n2cnc3c(N)ncnc32)[C@@H](O)[C@@H]1O | 19800 µg/mL (≈ 56.4 mM) | Stable |  |  | Activity [9]: 53%
CC(C)(C)C(=O)OC[C@H]1O[C@@H](n2cnc3c(N)ncnc32)[C@@H](O)[C@@H]1O | 7000 µg/mL (≈ 19.9 mM) | Stable |  |  | Activity [10]: 11%
CCCCCC(=O)OC[C@H]1O[C@@H](n2cnc3c(N)ncnc32)[C@@H](O)[C@@H]1O | 2500 µg/mL (≈ 6.84 mM) | Stable |  | 25% | 
CC(C)(C)CC(=O)OC[C@H]1O[C@@H](n2cnc3c(N)ncnc32)[C@@H](O)[C@@H]1O | 7800 µg/mL (≈ 21.3 mM) | Stable |  | 10% | 
CCCCCCCC(=O)OC[C@H]1O[C@@H](n2cnc3c(N)ncnc32)[C@@H](O)[C@@H]1O | 100 µg/mL (≈ 0.254 mM) |  |  |  | Activity [12]: 45%
Nc1ncnc2c1ncn2[C@@H]1O[C@H](COC=O)[C@@H](O)[C@@H]1O |  |  |  |  | half-life [13]: 240 h
Nc1ncnc2c1ncn2[C@@H]1O[C@H](CO)[C@@H](O)[C@@H]1O [VIDARABINE] |  |  | 54% | 63% | Activity [2]: 100%; Activity [9]: 63%; Activity [8]: 0%; Activity [12]: 64%; Activity [10]: 69%

Now from value to compound, other results behind:

solubility at 16 h [1] | Stability [7] | Compound | Activity [3] | Activity [11] | other results
6600 µg/mL (≈ 21.3 mM) |  | CC(=O)OC[C@H]1O[C@@H](n2cnc3c(N)ncnc32)[C@@H](O)[C@@H]1O |  |  | Activity [2]: 86%
9200 µg/mL (≈ 28.5 mM) |  | CCC(=O)OC[C@H]1O[C@@H](n2cnc3c(N)ncnc32)[C@@H](O)[C@@H]1O | 83% |  | 
1500 µg/mL (≈ 3.76 mM) |  | Nc1ncnc2c1ncn2[C@@H]1O[C@H](COC(=O)CCc2ccccc2)[C@@H](O)[C@@H]1O |  |  | Activity [9]: 29%
80 µg/mL (≈ 0.215 mM) |  | Nc1ncnc2c1ncn2[C@@H]1O[C@H](COC(=O)c2ccccc2)[C@@H](O)[C@@H]1O |  | 71% | 

From ChEMBL document CHEMBL3243926, “Prodrugs of 9-beta-D-arabinofuranosyladenine. 1. Synthesis and evaluation of some 5'-(O-acyl) derivatives” (J Med Chem, 1978)
